This is an account of results in ChEMBL document CHEMBL5678799 (Biochem J, 2009).

The target of series [1] is CDK2/Cyclin A2 (Homo sapiens) (UniProt P24941+P20248). In words: Inhibition of recombinant human N-terminal GST-tagged CDK2 (2 to 298 residues)/N-terminal GST-tagged Cyclin A2 (171 to 432 residues) expressed in Escherichia coli assessed as remaining activity at 10 uM using YSPTSPSYSPTSPSYSPTSPKKK as substrate incubated for 30 mins in presence of [gamma-33P]ATP by filter binding method relative to control. In a few lines: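 Incubations ran robotically for 30 min at room temperature (21 °C) under linear conditions. Results are percent activity remaining versus controls without compound, as the mean of triplicates ± S.D.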

Series [2] concerns the target Inhibitor of nuclear factor kappa-B kinase subunit beta (Homo sapiens) (UniProt O14920). The experiment in a line: Inhibition of recombinant human N-terminal His6-tagged IKKbeta (1 to 736 residues) expressed in baculovirus infected Sf21 cells assessed as remaining activity at 1 uM using LDDRHDSGLDSMKDEEY as substrate incubated for 30 mins in presence of [gamma-33P]ATP by filter binding method relative to control. In a few lines: (§1)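 Profiling-centre panel assay performed robotically at 21 °C for 30 min, linear with time and enzyme. […] Values are percent of compound-free control activity, the mean of triplicates ± S.D.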

Series [3] addresses Inhibitor of nuclear factor kappa-B kinase subunit epsilon (Homo sapiens) (UniProt Q14164). In words: Inhibition of recombinant human N-terminal GST-tagged IKKepsilon (1 to 716 residues) expressed in baculovirus infected Sf21 cells assessed as remaining activity at 1 uM using MBP as substrate incubated for 30 mins in presence of [gamma-33P]ATP by filter binding method relative to control. Summed up: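 Incubation was 30 min at room temperature (21 °C) under conditions linear with time and enzyme amount. Activity is reported as percent of control lacking compound, triplicate mean ± S.D.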

The target of series [4] is Dual specificity mitogen-activated protein kinase kinase 1 (Homo sapiens) (UniProt Q02750). In words: Inhibition of recombinant human MKK1 (2 to 393 residues) expressed in Escherichia coli assessed as remaining activity at 1 uM using MBP as substrate incubated for 30 mins in presence of [gamma-33P]ATP by filter binding method relative to control. Summed up: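 Kinase panel run robotically at 21 °C for 30 min, linear in time and enzyme. […] Compound tested at 1 or 10 µM. Activity given as percentage of incubations without compound, mean of triplicates ± S.D.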
Dual specificity mitogen-activated protein kinase kinase 1 (Homo sapiens), sequence (Q02750 whole entry, the tested form may be a part): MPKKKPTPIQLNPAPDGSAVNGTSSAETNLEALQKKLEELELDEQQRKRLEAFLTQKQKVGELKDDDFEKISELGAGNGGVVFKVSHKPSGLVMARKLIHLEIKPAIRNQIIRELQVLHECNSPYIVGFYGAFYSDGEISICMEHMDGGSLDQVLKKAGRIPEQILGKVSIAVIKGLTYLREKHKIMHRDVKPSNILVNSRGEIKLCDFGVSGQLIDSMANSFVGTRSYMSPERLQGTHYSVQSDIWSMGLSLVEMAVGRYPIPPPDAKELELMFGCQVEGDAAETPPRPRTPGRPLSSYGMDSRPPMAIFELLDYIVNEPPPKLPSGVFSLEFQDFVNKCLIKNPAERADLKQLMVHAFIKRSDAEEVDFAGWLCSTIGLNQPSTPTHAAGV

Series [5] has as its target Tyrosine-protein kinase SYK (Homo sapiens) (UniProt P43405). In words: Inhibition of recombinant human N-terminal His6-tagged SYK (1 to 635 residues) expressed in baculovirus infected Sf21 cells assessed as remaining activity at 1 uM using Poly (Glu,Tyr) as substrate incubated for 30 mins in presence of [gamma-33P]ATP by filter binding assay relative to control.
Series [6] concerns the target Inhibitor of nuclear factor kappa-B kinase subunit beta (Homo sapiens) (UniProt O14920). In words: Inhibition of recombinant human N-terminal His6-tagged IKKbeta (1 to 736 residues) expressed in baculovirus infected Sf21 cells assessed as remaining activity at 10 uM using LDDRHDSGLDSMKDEEY as substrate incubated for 30 mins in presence of [gamma-33P]ATP by filter binding method relative to control. Summed up:
as §1

The target of series [7] is Serine/threonine-protein kinase PLK1 (Homo sapiens) (UniProt P53350). In words: Inhibition of recombinant human N-terminal His6-tagged PLK1 (1 to 603 residues) expressed in baculovirus infected Sf21 cells assessed as remaining activity at 10 uM using ISDELMDATFADQEAKKK as substrate incubated for 30 mins in presence of [gamma-33P]ATP by filter binding method relative to control. Summed up:
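Radiometric panel assay run robotically at 21 °C for 30 min, linear in time and enzyme. […] Activity is expressed as percentage of the compound-omitted control, averaged from triplicates ± S.D.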

Series [8] concerns the target Phosphatidylinositol 4-phosphate 3-kinase C2 domain-containing subunit beta (Homo sapiens) (UniProt O00750). The experiment in a line: Inhibition of PI3KC2beta (unknown origin) assessed as remaining activity at 10 uM using phosphatidylinositol as substrate incubated for 30 mins in presence of ATP relative to control. In a few lines:
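PI3KC2β assayed with 20 μM phosphatidylinositol, 0.2 mM ATP, 2 mM MgCl2, in Tris/HCl pH 7.5 with CHAPS, 30 min at room temperature. Stopped with EDTA, product detected by time-resolved FRET competition with PtdIns3P–biotin and SGK PX domain. Activity as % of no-compound control, triplicate.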

The species entered for the next series is Homo sapiens. In words: Inhibition of choline kinase (unknown origin) assessed as remaining activity at 10 uM using choline as substrate incubated for 30 mins in presence of ATP by Kinase Glo assay relative to control. In a few lines:
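Choline kinase assayed with 1 mM choline, 1 μM ATP in 25 mM glycine/NaOH pH 8.5, 67 mM KCl, 5 mM MgCl2, 1 mM DTT, 30 min at room temperature. Stopped with Kinase-Glo Plus, luminescence read after 10 min. Activity relative to control, triplicate.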

The subject of series [9] is HEK293. In words: Inhibition of PI3K in IGF1-stimulated HEK293 cells assessed as reduction in IGF1-stimulated PtdIns(3,4,5)P3 production at 1 uM pre incubated for 30 mins followed by IGF1-stimulation for 10 mins. Particulars: Homo sapiens. Format: cell-based.
Series [10] relates to HEK293. In words: Inhibition of PI3K in serum starved HEK293 cells expressing GST-tagged-AKT1 S473D mutant assessed as reduction in IGF1-stimulated AKT1 phosphorylation at Thr308 residue at 100 to 1000 nM incubated for 20 mins by immunoblot analysis. Format: cell-based. As to conditions: Homo sapiens, dose 100-1000 nM. In a few lines: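 HEK-293 cells transfected with wild-type or S473D GST–Akt1. At 24 h, serum-starved 16 h, pretreated 30 min with inhibitor, then stimulated with IGF-1 for 20 min. Lysates immunoblotted for Thr308 phosphorylation. Three separate experiments.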
In general terms: Immunoblotting shows a protein as a band on a membrane.

In another series the test system is MEF. The experiment in a line: Induction of cell cycle arrest in MEF cells assessed as accumulation at G2 phase at 3 uM incubated for 1 to 3 days by propidium iodide staining based flow cytometric analysis (reference value: 15.4 +/- 2.04%). Format: toxicity. As to conditions: mouse, time 1-3 day.
Series [11] deals with T1, mTORC2 (Homo sapiens) (UniProt P42345+Q6R327+Q9BVC4+Q9BPZ7). As to conditions: HEK293, dose 30-1000 nM, time 30.0 min.
For series [12], the target named is T1, mTORC2 (Homo sapiens). As to conditions: HEK293, dose 30-100 nM, time 30.0 min.
Series [13] concerns the target T1, mTORC2 (Homo sapiens). Particulars: HEK293, dose 100-1000 nM, time 20.0 min.
Series [14] has as its target Serine/threonine-protein kinase D1 (Homo sapiens) (UniProt Q15139). The experiment in a line: Inhibition of recombinant human N-terminal His6-tagged PKD1 (2 to 912 residues) expressed in baculovirus infected Sf21 cells assessed as remaining activity at 1 uM using KKLNRTLSVA as substrate incubated for 30 mins in presence of [gamma-33P]ATP by filter binding method relative to control.

Calls of active or inactive are those of the source. The calls are words filed in the database; no cut-off is given here.

Inhibitor of nuclear factor kappa-B kinase subunit beta (Homo sapiens), sequence (O14920 whole entry, the tested form may be a part): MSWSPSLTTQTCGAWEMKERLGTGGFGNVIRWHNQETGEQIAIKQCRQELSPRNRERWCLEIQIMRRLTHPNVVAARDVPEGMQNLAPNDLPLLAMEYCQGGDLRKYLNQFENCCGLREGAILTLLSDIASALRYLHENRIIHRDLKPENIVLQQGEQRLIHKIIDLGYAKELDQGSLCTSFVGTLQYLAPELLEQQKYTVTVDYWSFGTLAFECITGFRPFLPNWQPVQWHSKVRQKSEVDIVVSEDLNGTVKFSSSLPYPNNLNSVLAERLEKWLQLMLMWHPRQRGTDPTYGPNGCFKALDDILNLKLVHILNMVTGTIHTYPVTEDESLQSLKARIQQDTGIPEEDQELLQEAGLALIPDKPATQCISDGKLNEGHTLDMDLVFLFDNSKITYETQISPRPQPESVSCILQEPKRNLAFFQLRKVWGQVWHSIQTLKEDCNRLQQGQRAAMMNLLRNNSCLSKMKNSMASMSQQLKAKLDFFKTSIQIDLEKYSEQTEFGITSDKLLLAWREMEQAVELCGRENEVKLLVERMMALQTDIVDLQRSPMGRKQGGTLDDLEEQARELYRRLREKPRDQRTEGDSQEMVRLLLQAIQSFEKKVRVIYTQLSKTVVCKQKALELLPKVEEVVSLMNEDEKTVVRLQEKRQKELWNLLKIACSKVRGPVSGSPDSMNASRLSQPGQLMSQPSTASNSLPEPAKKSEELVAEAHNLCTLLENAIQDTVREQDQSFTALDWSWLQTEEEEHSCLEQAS
Phosphatidylinositol 4-phosphate 3-kinase C2 domain-containing subunit beta (Homo sapiens), sequence (O00750 whole entry, the tested form may be a part): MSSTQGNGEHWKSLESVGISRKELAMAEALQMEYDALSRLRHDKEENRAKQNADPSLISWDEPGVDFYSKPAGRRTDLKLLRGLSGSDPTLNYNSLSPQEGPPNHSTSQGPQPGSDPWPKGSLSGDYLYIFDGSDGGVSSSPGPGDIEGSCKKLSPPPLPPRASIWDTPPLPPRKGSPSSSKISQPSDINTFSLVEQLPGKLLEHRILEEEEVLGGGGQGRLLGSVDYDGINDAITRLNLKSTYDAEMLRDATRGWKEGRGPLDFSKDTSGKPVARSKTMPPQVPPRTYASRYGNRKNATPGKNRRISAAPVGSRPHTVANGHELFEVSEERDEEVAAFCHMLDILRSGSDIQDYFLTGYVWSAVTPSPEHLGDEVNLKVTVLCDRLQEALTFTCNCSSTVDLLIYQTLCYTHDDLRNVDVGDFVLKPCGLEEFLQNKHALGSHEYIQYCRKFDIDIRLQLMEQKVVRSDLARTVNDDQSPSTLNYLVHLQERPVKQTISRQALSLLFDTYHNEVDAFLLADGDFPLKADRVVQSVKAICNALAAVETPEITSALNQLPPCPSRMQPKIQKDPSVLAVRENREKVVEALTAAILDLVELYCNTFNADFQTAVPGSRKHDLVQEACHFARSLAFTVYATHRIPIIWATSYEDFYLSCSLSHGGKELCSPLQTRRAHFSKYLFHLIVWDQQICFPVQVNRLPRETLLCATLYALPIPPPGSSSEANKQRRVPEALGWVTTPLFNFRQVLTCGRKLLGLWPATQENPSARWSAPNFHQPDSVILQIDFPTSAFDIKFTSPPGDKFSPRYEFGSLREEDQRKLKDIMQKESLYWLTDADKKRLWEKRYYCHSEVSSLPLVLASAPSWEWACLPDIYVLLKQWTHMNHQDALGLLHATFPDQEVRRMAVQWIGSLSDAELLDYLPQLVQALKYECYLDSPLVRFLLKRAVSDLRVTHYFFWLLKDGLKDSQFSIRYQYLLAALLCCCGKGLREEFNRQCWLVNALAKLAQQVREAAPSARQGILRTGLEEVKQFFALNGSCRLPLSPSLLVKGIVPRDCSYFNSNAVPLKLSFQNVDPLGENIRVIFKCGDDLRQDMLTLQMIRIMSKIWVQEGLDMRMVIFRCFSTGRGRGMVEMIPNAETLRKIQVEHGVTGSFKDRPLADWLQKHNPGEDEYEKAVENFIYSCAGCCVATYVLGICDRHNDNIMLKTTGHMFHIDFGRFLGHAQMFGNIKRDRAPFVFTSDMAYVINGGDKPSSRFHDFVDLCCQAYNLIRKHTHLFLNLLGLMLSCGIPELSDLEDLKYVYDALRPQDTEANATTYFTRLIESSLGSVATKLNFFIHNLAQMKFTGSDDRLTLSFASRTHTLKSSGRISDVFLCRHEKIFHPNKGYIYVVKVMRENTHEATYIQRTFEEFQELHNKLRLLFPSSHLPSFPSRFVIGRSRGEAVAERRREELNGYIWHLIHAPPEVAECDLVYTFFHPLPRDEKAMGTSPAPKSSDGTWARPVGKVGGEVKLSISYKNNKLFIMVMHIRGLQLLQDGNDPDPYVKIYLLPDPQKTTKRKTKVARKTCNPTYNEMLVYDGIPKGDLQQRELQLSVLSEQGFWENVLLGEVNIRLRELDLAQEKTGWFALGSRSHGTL
Serine/threonine-protein kinase PLK1 (Homo sapiens), sequence (P53350 whole entry, the tested form may be a part): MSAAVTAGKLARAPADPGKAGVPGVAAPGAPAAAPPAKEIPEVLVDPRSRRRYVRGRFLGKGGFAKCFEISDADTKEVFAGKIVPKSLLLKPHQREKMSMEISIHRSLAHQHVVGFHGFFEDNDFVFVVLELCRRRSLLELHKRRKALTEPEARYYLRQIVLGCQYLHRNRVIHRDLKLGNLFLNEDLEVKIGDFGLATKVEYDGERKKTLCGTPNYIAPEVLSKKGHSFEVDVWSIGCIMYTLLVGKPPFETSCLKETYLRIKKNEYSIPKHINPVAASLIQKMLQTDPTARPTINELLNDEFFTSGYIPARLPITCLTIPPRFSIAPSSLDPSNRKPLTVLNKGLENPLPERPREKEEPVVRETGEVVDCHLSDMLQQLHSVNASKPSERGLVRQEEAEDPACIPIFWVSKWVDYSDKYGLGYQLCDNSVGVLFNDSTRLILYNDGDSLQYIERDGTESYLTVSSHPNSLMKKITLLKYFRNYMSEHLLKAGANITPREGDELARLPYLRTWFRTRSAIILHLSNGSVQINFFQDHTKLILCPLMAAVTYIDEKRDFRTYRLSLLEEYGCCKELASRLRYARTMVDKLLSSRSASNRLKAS
Serine/threonine-protein kinase D1 (Homo sapiens), sequence (Q15139 whole entry, looked up, the tested form may be a part): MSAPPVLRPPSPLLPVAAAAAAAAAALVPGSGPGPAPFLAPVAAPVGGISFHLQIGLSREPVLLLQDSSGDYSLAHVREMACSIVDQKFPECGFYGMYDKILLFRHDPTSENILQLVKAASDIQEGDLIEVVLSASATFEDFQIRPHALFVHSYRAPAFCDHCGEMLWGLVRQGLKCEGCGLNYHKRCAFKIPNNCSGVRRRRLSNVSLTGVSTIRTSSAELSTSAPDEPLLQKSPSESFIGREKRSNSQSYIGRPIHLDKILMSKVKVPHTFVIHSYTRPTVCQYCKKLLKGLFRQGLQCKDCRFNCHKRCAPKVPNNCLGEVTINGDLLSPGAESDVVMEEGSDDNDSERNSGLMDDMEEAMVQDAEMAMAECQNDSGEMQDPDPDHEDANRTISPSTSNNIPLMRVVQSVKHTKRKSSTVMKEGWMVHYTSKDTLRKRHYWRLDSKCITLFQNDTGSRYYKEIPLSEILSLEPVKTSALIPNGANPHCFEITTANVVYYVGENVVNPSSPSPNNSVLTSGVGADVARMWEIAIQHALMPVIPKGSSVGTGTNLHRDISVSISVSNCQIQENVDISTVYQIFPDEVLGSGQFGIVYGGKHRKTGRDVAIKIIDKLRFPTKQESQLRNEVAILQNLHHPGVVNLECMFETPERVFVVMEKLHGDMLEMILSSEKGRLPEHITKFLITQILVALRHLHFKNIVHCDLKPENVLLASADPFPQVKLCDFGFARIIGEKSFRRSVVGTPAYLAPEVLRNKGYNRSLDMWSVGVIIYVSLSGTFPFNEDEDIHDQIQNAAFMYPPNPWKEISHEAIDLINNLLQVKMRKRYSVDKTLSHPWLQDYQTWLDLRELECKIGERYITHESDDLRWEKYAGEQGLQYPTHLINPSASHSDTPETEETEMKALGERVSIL
Inhibitor of nuclear factor kappa-B kinase subunit epsilon (Homo sapiens), sequence (Q14164 whole entry, the tested form may be a part): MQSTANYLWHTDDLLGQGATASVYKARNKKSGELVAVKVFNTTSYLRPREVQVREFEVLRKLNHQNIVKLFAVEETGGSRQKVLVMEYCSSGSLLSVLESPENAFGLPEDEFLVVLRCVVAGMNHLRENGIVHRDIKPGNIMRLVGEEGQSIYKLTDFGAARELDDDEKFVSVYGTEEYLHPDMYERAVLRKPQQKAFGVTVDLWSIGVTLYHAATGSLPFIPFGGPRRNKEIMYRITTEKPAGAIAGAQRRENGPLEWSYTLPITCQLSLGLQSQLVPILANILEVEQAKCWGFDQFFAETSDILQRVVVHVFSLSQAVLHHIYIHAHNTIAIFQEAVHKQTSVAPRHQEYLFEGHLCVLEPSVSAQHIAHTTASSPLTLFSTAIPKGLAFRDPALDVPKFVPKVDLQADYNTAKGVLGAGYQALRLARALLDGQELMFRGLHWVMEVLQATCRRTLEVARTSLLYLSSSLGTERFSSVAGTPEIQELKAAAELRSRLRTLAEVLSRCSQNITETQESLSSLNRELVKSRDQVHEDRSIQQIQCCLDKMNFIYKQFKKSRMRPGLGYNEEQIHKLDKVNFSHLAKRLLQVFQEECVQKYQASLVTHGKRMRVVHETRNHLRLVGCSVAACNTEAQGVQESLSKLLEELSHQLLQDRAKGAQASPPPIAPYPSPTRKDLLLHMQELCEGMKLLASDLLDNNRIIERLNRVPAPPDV

As to `COc1ccc(-c2ccc3c(N4CCOCC4)nc(N4C[C@@H](C)O[C@@H](C)C4)nc3n2)cc1CO` [Ku-0063794], the Activity worked out at 90% in [1]; 104% in [2]; 99% in series [3]; 96% in [4]; 88% in series [5]; 89% in [6]. The Activity stood at 94% in [7]; 82% in series [8]; 102% in the series listed under Homo sapiens; 9.4% in the series with MEF; 80% in series [14]. For the same compound, the inhibition result with HEK293 [9] and in the series with HEK293 [10] was “inactive” each time. Besides, the inhibition result at mTORC2 (Homo sapiens) [11], at mTORC2 (Homo sapiens) [12] and at mTORC2 (Homo sapiens) [13] was “Active” each time.
